The test system of data set [1] is HT-22. The data set can be described thus: Neuroprotective against amyloid beta (42 residues)-induced cell death in mouse HT22 cells transfected with pEGFP-C1/Abeta42 assessed as increase in cell viability at 40 uM measured after 24 hrs by MTT assay. The format is functional, cell-based. Put shortly: (§1)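 HT22 cells seeded at 4000 cells/well for 2–3 h at 37 °C, 5% CO2, then transfected with 0.2 μg pEGFP-C1/Aβ42 plasmid by Lipofectamine 2000. After 10 h, compounds were added in medium, mostly at 40 μM, some at 5 μM or at 10, 20 and 40 μM. Incubation continued 24 h, then MTT (2 mg/mL) viability read-out. Mean ± SD, n = 3, versus untreated Aβ42-transfected cells.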

Data set [2] concerns HT-22. The data set can be described thus: Neuroprotective against amyloid beta (42 residues)-induced cell death in mouse HT22 cells transfected with pEGFP-C1/Abeta42 assessed as increase in cell viability up to 80 uM measured after 24 hrs by MTT assay. In kind it is functional, cell-based.
The test system of data set [3] is HT-22. The data set can be described thus: Cytotoxicity against mouse HT22 cells assessed as reduction in cell viability at 40 uM measured after 24 hrs by MTT assay. The format is cell-based. Conditions: ht-22, 24 h. Put shortly: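 Untransfected HT22 mouse hippocampal cells grown in DMEM with 10% FBS and penicillin/streptomycin, seeded at 4000 cells/well, then incubated 24 h. Compounds in DMSO, diluted in serum-free medium (final DMSO 0.1 to 0.2% v/v), applied for 24 h. MTT (2 mg/mL) added for 4 h in the dark, formazan dissolved in DMSO, absorbance read at 550 nm.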

The test system of data set [4] is HT-22. The data set is described as follows: Neuroprotective against amyloid beta (42 residues)-induced cell death in mouse HT22 cells transfected with pEGFP-C1/Abeta42 assessed as increase in fluorescence intensity at 40 uM measured after 24 hrs by fluorescence microscopic analysis. The format is functional, cell-based. Put shortly: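 HT22 cells grown on glass coverslips, transfected with Aβ42 plasmid for 10 h. Medium then replaced with fresh medium containing 2% FBS, with or without compounds at 40 μM, for 24 h. Cells washed once with PBS. Fluorescence and bright-field images were captured by fluorescence microscopy to view GFP condensation.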

Data set [5] relates to HT-22. The data set is described as follows: Neuroprotective against amyloid beta (42 residues)-induced cell death in mouse HT22 cells transfected with pEGFP-C1/Abeta42 assessed as increase in cell viability measured after 24 hrs by MTT assay. In kind it is functional, cell-based. Put shortly:
as §1

Data set [6] relates to HT-22. The data set is described as follows: Neuroprotective against amyloid beta (42 residues)-induced cell death in mouse HT22 cells transfected with pEGFP-C1/Abeta42 assessed as decrease in fluorescence intensity at 40 uM measured after 24 hrs by flow cytometry.

Activity calls are given as the source filed them. The rule behind the calls is not given here.

For the compound `CC(=O)O[C@@H]1C[C@H]2[C@H](C)[C@H]3OC(=O)[C@@H](C)[C@H]3CC[C@]2(C)[C@H]1OC(C)=O`, the outcome in data set [1] was Active.

As for `C=C1CC[C@@H]2[C@](C)(CO)[C@H](O)CC[C@@]2(C)[C@@H]1C/C=C1/C(=O)OC[C@H]1O`, the result in data set [2] was Active. As for `CC1=CC[C@H](O)[C@@]2(C)[C@@H](OC(=O)C[C@](C)(O)CC(=O)O)C[C@@H](C(C)C)[C@@H](O[C@@H]3O[C@H](CO)[C@@H](O)[C@H](O)[C@H]3O)[C@H]12`, in data set [1], the outcome was Active.

Turning to `C=C1CC[C@@H](O[C@@H]2O[C@H](CO)[C@@H](O)[C@H](O)[C@H]2O)[C@]2(C)CC[C@@H](C(C)C)[C@H](O)[C@@H]12`, the outcome in data set [1] was Active. As for `C=C1C(=O)O[C@@H]2C[C@@H](C)[C@@H]3C[C@@H](OC(C)=O)[C@H](OC(C)=O)[C@@]3(C)C[C@H]12`, the Activity result in data set [3] is recorded as “Toxic”. For the compound `C=C(C(=O)O)[C@H]1C[C@]2(C)C(=O)CC[C@]23O[C@H]1C[C@@H]3C`, in data set [1], the outcome was Active.

With `CC1=CC[C@H](O)[C@@]2(C)[C@@H](O)C[C@@H](C(C)C)[C@@H](O[C@@H]3O[C@H](CO)[C@@H](O)[C@H](O)[C@H]3O)[C@H]12`, the result in data set [4], in data set [6] and in data set [1] was Active. In addition, the Activity entry in data set [5] was “Dose-dependent effect”. For the compound `CC1=CC[C@H](O[C@@H]2OC[C@@H](O)[C@H](O)[C@H]2O)[C@@]2(C)[C@@H](O)C[C@@H](C(C)C)[C@@H](O[C@@H]3O[C@H](CO)[C@@H](O)[C@H](O)[C@H]3O)[C@H]12`, the result in data set [4], in data set [6] and in data set [1] was Active. Further, the Activity result in data set [5] was “Dose-dependent effect”. For `CC(=O)OC[C@H]1O[C@@H](O[C@@H]2[C@H](C(C)C)C[C@H](OC(=O)C[C@](C)(O)CC(=O)O)[C@]3(C)[C@@H](O)CC=C(C)[C@@H]23)[C@H](O)[C@@H](O)[C@@H]1O`, in data set [1], the outcome was Active.

`C=C1C(=O)O[C@@H]2[C@H]3C(C)=CC[C@H]3[C@](C)(O)C[C@H](O)[C@@H]12` [CUMAMBRIN B]: the Activity result in data set [3] is listed as “Toxic”. Consider `CC1=CC[C@H](OC(=O)C[C@](C)(O)CC(=O)O)[C@@]2(C)[C@@H](O)C[C@@H](C(C)C)[C@@H](O[C@@H]3O[C@H](CO)[C@@H](O)[C@H](O)[C@H]3O)[C@H]12`, for which the result in data set [1] was Active. Regarding `O=C(/C=C/c1ccc(O)cc1)NCCCCN(CCCNC(=O)/C=C/c1ccc(O)cc1)C(=O)/C=C/c1ccc(O)cc1`, the result in data set [1] was Active.

For the origin of these results see ChEMBL document CHEMBL4316644, “Eudesmane Glycosides from Ambrosia artemisiifolia (Common Ragweed) as Potential Neuroprotective Agents” (J Nat Prod, 2019).
